Here are results for 8 compounds from ChEMBL document CHEMBL1131239, “Orally active benzamide antipsychotic agents with affinity for dopamine D2, serotonin 5-HT1A, and adrenergic alpha1 receptors” (J Med Chem, 1998).

Assay [1] has as its target T1, 5-hydroxytryptamine receptor 1A (Rattus norvegicus, UniProt P19327).
T1 sequence (P19327 whole entry): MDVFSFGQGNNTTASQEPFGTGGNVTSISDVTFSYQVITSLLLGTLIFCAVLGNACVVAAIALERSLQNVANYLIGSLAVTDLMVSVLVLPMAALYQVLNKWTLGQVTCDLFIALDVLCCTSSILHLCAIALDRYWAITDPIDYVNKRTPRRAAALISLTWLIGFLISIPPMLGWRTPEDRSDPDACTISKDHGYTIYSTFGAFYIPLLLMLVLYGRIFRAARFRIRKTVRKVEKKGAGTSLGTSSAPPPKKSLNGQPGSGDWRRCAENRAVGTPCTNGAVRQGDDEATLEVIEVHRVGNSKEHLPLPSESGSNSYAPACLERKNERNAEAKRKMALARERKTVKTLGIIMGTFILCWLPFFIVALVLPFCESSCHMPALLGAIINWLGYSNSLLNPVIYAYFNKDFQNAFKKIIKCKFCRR
Kind of assay: Compound was evaluated for its binding affinity against 5-hydroxytryptamine 1A receptor from rat cerebral cortex. In kind it is tissue-based.

In assay [2] the test system is Rattus norvegicus. Kind of assay: compound was tested for antipsychotic activity by conditioned avoidance response(CAR) assay in rats with a pretreatment period of 30 min upon intra peritoneal administration at a concentration of 5 mg/kg. In kind it is functional. The method in brief: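 Rat conditioned avoidance test modified from Martin et al. Trained rats (N = 4) were run in 1-h sessions on two consecutive days. Fed animals had food and water until placed in the test chambers. Dosing was ip with 30 min pretreatment, and activity was expressed as percent inhibition at the stated dose.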

Assay [3] deals with Rattus norvegicus. The assay can be described thus: compound was tested for antipsychotic activity by conditioned avoidance response(CAR) assay in rats with a pretreatment period of 30 min upon intra peritoneal administration at a concentration of 15 mg/kg. Format: functional. Summed up:
(§1)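 Trained rats (N = 4) were run in 1-h sessions on two consecutive days, with the experimenter blind to drug and dose. Fed rats had food and water until placed in the test chambers. Fasted rats had no food overnight before the experiment.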

Assay [4] concerns the target T2, Adrenergic receptor alpha-1 (Rattus norvegicus, UniProt P15823+P23944+P43140).
T2 sequence (P15823 whole entry): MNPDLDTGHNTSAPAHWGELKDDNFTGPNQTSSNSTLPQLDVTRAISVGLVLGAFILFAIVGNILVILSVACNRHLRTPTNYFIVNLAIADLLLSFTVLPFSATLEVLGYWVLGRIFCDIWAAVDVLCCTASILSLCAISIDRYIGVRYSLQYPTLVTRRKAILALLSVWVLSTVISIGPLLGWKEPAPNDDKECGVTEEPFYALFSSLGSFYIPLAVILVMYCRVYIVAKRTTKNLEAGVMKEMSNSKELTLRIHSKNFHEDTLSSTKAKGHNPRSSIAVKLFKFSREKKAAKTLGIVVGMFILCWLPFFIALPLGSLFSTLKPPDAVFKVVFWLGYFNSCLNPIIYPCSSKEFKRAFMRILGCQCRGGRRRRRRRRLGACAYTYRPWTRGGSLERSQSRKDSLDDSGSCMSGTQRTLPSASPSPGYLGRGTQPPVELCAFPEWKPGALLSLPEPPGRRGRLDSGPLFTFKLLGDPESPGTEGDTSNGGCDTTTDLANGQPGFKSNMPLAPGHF
T2 sequence (P23944 whole entry): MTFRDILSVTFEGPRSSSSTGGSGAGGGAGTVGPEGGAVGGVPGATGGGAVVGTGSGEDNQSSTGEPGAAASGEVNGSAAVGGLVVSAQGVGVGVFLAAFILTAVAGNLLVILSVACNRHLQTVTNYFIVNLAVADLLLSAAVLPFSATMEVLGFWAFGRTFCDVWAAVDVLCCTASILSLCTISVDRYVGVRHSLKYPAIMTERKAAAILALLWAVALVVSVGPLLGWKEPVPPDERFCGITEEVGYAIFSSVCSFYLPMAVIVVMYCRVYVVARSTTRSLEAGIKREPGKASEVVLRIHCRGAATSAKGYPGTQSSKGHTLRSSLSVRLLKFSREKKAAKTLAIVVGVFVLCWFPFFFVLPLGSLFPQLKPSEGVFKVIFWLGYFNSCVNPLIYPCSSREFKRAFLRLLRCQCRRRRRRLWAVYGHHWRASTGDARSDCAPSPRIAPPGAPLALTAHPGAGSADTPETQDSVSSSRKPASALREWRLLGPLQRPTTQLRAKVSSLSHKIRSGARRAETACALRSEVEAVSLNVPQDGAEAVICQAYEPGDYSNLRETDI
T2 sequence (P43140 whole entry): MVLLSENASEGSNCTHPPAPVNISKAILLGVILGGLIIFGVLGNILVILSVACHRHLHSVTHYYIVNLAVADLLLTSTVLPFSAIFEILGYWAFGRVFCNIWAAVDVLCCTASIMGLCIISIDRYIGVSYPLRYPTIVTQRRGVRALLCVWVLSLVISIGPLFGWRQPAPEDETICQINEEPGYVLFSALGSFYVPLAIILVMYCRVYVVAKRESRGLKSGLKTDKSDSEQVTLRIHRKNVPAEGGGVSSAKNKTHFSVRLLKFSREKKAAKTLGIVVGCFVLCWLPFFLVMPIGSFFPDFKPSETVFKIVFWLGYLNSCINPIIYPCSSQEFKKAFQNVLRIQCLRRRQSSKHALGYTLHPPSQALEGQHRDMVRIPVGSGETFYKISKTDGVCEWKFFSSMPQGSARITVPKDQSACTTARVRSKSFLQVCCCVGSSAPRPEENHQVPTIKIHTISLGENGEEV
Kind of assay: Binding affinity against Alpha-1 adrenergic receptor from rat cerebral cortex. Format: tissue-based.

Assay [5] relates to Rattus norvegicus. Kind of assay: compound was tested for antipsychotic activity by conditioned avoidance response(CAR) assay in rats with a pretreatment period of 30 min upon peroral administration at a concentration of 20 mg/kg. Format: functional. The note with it: route oral. The method in brief: as §1
Assay [6] concerns Rattus norvegicus. The assay can be described thus: Percent catalepsy in male Spargue-Dawley rat at pretreatment time 60 mins and when administered ip at dose 50 mg/kg. In kind it is functional. As to conditions: route intraperitoneal. Summed up:
(§2)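 Catalepsy in rats, groups of five per drug treatment, scored blind to drug and dose. Each session included a saline or vehicle negative control and a haloperidol 2 mg/kg positive control. Deaths during the experiment were recorded in the catalepsy column as number dead out of five.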

Assay [7] deals with Rattus norvegicus. Kind of assay: compound was tested for antipsychotic activity by conditioned avoidance response(CAR) assay in rats with a pretreatment period of 30 min upon intra peritoneal administration at a concentration of 1 mg/kg. Format: functional. The method in brief:
as §1

Assay [8] deals with Rattus norvegicus. Kind of assay: compound was tested for antipsychotic activity by conditioned avoidance response(CAR) assay in rats with a pretreatment period of 30 min upon intra peritoneal administration at a concentration of 5 mg/kg. Format: functional. The method in brief:
as §1

In assay [9] the test system is Rattus norvegicus. Kind of assay: compound was tested for antipsychotic activity by conditioned avoidance response(CAR) assay in rats with a pretreatment period of 60 min upon peroral administration at a concentration of 20 mg/kg. Format: functional. The note with it: route oral.
The subject of assay [10] is Rattus norvegicus. The assay can be described thus: Percent catalepsy in male Spargue-Dawley rat at pretreatment time 240 mins and when administered ip at dose 50 mg/kg. Format: functional. The note with it: route intraperitoneal. The method in brief:
as §2

Assay [11] has as its system Rattus norvegicus. Kind of assay: compound was tested for antipsychotic activity by conditioned avoidance response(CAR) assay in rats with a pretreatment period of 30 min upon intra peritoneal administration. In kind it is functional. The method in brief: as §1
Assay [12] has as its system Rattus norvegicus. The assay can be described thus: Percent catalepsy in male Spargue-Dawley rat at pretreatment time 60 mins and administered ip at dose 50 mg/kg. In kind it is functional. The note with it: route intraperitoneal. The method in brief: as §2
The target in assay [13] is T1, 5-hydroxytryptamine receptor 1A. The assay can be described thus: Compound was evaluated for its binding affinity with 5-hydroxytryptamine 1A receptor using membranes prepared from rat cerebral cortex. In kind it is tissue-based. The method in brief: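 Membranes from male Wistar rat cerebral cortex: homogenized in HEPES-buffered 0.3 M sucrose, P2 pellet incubated 30 min at 25 °C, resuspended in 3 mM phosphate buffer pH 7.5. Labeled with 3 nM [3H]-8-OH-DPAT for 20 min at 25 °C. Nonspecific binding defined with 1 μM serotonin.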

The target of assay [14] is T2, Adrenergic receptor alpha-1. The assay can be described thus: Compound was evaluated for its binding affinity with Alpha-1 adrenergic receptor using membranes prepared from rat cerebral cortex. In kind it is tissue-based.

With `CC(C)Oc1ccccc1N1CCN(Cc2cccc(C(=O)N3CCCCC3=O)c2)CC1`, the inhibitory constant (Ki) was 3.9 nM in [1] and 6.4 nM in [4]. The inhibition in vivo at 5 mg/kg with Rattus norvegicus [2] is -11.2%. In the assay with Rattus norvegicus [3], the inhibition in vivo at 15 mg/kg is -92.4%.

On to `O=C(c1cccc(CN2CCN(C3COc4ccccc4O3)CC2)c1)N1CCCCC1` (stereo unspecified), for which the Ki was 0.34 nM in [1] and 21 nM in assay [4]. The inhibition in vivo at 5 mg/kg in the assay with Rattus norvegicus [2] was -93.8%. In addition, in the assay with Rattus norvegicus [5], the inhibition in vivo at 20 mg/kg is -68.2%. Besides, the Catalepsy with Rattus norvegicus [6] was 29%. Also, in the assay on Rattus norvegicus [7], the inhibition in vivo at 1 mg/kg was -2.6%.

As for `CC(C)Oc1ccccc1N1CCN(Cc2cccc(S(=O)(=O)N3CCCCC3)c2)CC1`, the inhibition in vivo at 5 mg/kg in the assay with Rattus norvegicus [8] was -6.7%. Besides, the Ki in assay [4] stood at 6.7 nM.

Take `CC(C)Oc1ccccc1N1CCN(Cc2cccc(C(=O)N3CCCCCCC3)c2)CC1`: the Ki stood at 0.13 nM in assay [1] and 1.9 nM in [4]. In addition, the inhibition in vivo at 5 mg/kg with Rattus norvegicus [2] is -90.4%. Moreover, the inhibition in vivo at 20 mg/kg in the assay with Rattus norvegicus [9] was -84.7%. Moreover, the values for the Catalepsy in the assay with Rattus norvegicus [6] and with Rattus norvegicus [10] were 34.4% and 17.6%, respectively. The inhibition in vivo at 1 mg/kg in the assay on Rattus norvegicus [7] is -24.5%.

Turning to `CC(C)Oc1ccccc1N1CCN(C(C)c2cccc(C(=O)N3CCCCC3)c2)CC1` (stereo unspecified), the Ki in assay [1] is above 1000 nM; in assay [4] it was 87 nM. The inhibition in vivo at 15 mg/kg with Rattus norvegicus [3] was -7.1%.

Take `CCOc1ccccc1N1CCN(Cc2cccc(C(=O)N3CCCCCC3)c2)CC1`: in the assay on Rattus norvegicus [11], the ED50 came to 1.26 mg/kg. The Ki in assay [1] was 0.71 nM; in [4] it was 8.2 nM. The Catalepsy in the assay on Rattus norvegicus [12] worked out at 47.5%.

On to `O=C(c1cccc(CN2CCN(c3nsc4ccccc34)CC2)c1)N1CCCCC1`, for which the inhibition in vivo at 5 mg/kg in the assay on Rattus norvegicus [2] was -89.6%. For the same compound, the inhibition constant (Ki) in assay [13] was found to be 2.5 nM; in [14], 2.7 nM. Also, the Catalepsy in the assay with Rattus norvegicus [6] is 74%.

Take `O=C(c1cccc(CN2CCN(c3cccc(Cl)c3)CC2)c1)N1CCCCC1`: the Ki in [1] was determined as 1.2 nM; in [4], 11.4 nM. Further, the inhibition in vivo at 5 mg/kg in the assay with Rattus norvegicus [2] is -36.1%. Besides, the inhibition in vivo at 20 mg/kg in the assay on Rattus norvegicus [9] is -27.9%. Besides, the Catalepsy in the assay on Rattus norvegicus [6] came to 21.8%; with Rattus norvegicus [10] it was 33.9%.
